Measured values: ChEMBL document CHEMBL5661984, “Allosteric ligands for the pharmacologically dark receptors GPR68 and GPR65” (Nature, 2015)
Activity calls are given as the source filed them.

How the values were obtained:
[1] = Positive allosteric modulator activity at GPR68 R189M mutant transfected in human HEK293T cells assessed as proton-mediated calcium release at 10 uM incubated for 10 mins by Fluo-4 Direct calcium dye based FLIPR assay (reference value: 6.77 +/- 0.01); assay type: cell-based; details: HEK-293T
[2] = target: T1, G-protein coupled receptor 68 (Homo sapiens, UniProt Q15743); test: Positive allosteric modulator activity at GPR68 expressed in human HEK293T cells assessed as proton-mediated phosphatidylinositol hydrolysis on pH 8.4 at 10 uM incubated for 20 mins by TriLuxMicroBeta counter analysis; assay type: functional, cell-based; details: filed as positive allosteric modulator
T1 sequence (Q15743 whole entry): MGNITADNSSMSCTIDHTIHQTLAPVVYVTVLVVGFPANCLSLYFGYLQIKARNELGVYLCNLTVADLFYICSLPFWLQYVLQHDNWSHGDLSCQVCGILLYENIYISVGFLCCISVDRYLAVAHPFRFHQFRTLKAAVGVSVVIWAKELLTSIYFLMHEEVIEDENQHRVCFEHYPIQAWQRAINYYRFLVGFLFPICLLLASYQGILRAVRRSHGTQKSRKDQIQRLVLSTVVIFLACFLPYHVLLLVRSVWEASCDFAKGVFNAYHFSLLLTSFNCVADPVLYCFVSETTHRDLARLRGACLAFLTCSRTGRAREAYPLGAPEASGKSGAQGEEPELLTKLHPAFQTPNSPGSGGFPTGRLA
Method in brief: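 GPR68-transfected HEK293-T cells labeled overnight with 3H-inositol (1 μCi/well) in inositol-free DMEM with 5% dialyzed FBS. Treated for 20 min at pH 8.4 in HBSS with 10 mM HEPES, 10 mM MES and 20 mM LiCl, compound at 10 μM. Extracted with 50 mM ice-cold formic acid, 30 min at 4°C. Captured on YSi beads and counted (cpm/well). n=3. 4-parameter logistic fit.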

[3] = Positive allosteric modulator activity at GPR68 E160K mutant transfected in human HEK293T cells assessed as proton-mediated calcium release at 10 uM incubated for 10 mins by Fluo-4 Direct calcium dye based FLIPR assay (reference value: 6.79 +/- 0.02); assay type: cell-based; details: HEK-293T
[4] = Positive allosteric modulator activity at GPR68 R189L mutant transfected in human HEK293T cells assessed as proton-mediated calcium release at 10 uM incubated for 10 mins by Fluo-4 Direct calcium dye based FLIPR assay (reference value: 6.85 +/- 0.02); assay type: cell-based; details: HEK-293T
[5] = Positive allosteric modulator activity at GPR68 R189M mutant transfected in human HEK293T cells assessed as proton-mediated calcium release at 10 uM incubated for 10 mins by Fluo-4 Direct calcium dye based FLIPR assay (reference value: 1.43 +/- 0.01 %); details: HEK-293T, condition central nervous system disease
Mus musculus [6] = species on record: Mus musculus; test: Antipsychotic activity against GPR68 knockout C57BL/6 mouse assessed as cued memory retrieval by Morris water maze test; assay type: functional, organism-based
[7] = Positive allosteric modulator activity at GPR68 E160A mutant expressed in human HEK293T cells assessed as cAMP production in presence of H+ proton by Split-luciferase based luminescence counter analysis (reference value: 7.34+/-0.05); assay type: cell-based; details: HEK-293T
Method in brief: (§1)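 Proton concentration-response of GPR68 (wild type or E160A/K/Q, R189L/M, H269F mutants) in transiently transfected HEK293-T cells. Read-out: GloSensor cAMP, with luciferin loading 90 min at 37°C at pH 8.4. Run with and without increasing modulator concentrations; 20 min at room temperature before luminescence. Proton KA fixed to the proton EC50 without modulator. KB, τA, α, β fitted globally with an operational allosteric model. n=4.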

[8] = Positive allosteric modulator activity at GPR68 R189L mutant expressed in human HEK293T cells assessed as cAMP production in presence of H+ proton by Split-luciferase based luminescence counter analysis (reference value: 7.20+/-0.03); assay type: cell-based; details: HEK-293T; method in brief: as §1
[9] = Positive allosteric modulator activity at GPR68 H269F mutant transfected in human HEK293T cells assessed as proton-mediated calcium release at 10 uM incubated for 10 mins by Fluo-4 Direct calcium dye based FLIPR assay (reference value: 1.57 +/- 0.01 %); details: HEK-293T, condition central nervous system disease
[10] = target: T1, G-protein coupled receptor 68; test: Positive allosteric modulator activity at HA-tagged GPR68 expressed in human HEK293T cells assessed as activation of PKA at pH 7.4 by immunoblotting analysis; assay type: cell-based; details: filed as positive allosteric modulator
Method in brief: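 HEK293 cells stably expressing N-terminal HA-tagged human GPR68 (vector-only line as control), selected with 250 μg/ml G418. Confluent cells were switched to Hams-F12 at pH 8.0 or 7.4 for 1 h, then given vehicle or 50 μM compound for 10 min. Lysate immunoblots were probed for HA, total VASP, p-p42/p44 and β-actin, read with infrared-fluorophore secondaries.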

[11] = Positive allosteric modulator activity at GPR68 H269F mutant transfected in human HEK293T cells assessed as proton-mediated calcium release at 10 uM incubated for 10 mins by Fluo-4 Direct calcium dye based FLIPR assay (reference value: 6.44 +/- 0.02); assay type: cell-based; details: HEK-293T
[12] = Positive allosteric modulator activity at GPR68 E160A mutant expressed in human HEK293T cells assessed as cAMP production in presence of H+ proton by Split-luciferase based luminescence counter analysis (reference value: 6.6+/-0.3 %); details: HEK-293T, condition central nervous system disease; method in brief: as §1
Mus musculus [13] = species on record: Mus musculus; test: […] activity against GPR68 knockout C57BL/6 mouse assessed as contextual memory retrieval; assay type: functional, organism-based
Method in brief: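 Fear conditioning in wild-type and GPR68 KO C57BL/6J congenic mice. Training was 8 min: 3 pairings of a 30-s, 90 dB, 5 kHz tone with a 2-s, 0.6 mA foot shock. Context freezing scored at 24 h over 5 min; cue test at 48 h over 6 min. Freezing defined as no movement for 0.5 s. Compound 10 mg/kg in 10% Tween 80 or saline, 30 min before training. n=6–8 per group. Two-way ANOVA with Bonferroni post-hoc test.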

[14] = Positive allosteric modulator activity at GPR68 H269F mutant expressed in human HEK293T cells assessed as cAMP production in presence of H+ proton by Split-luciferase based luminescence counter analysis (reference value: 17.7+/-0.8 %); details: HEK-293T, condition central nervous system disease; method in brief: as §1
[15] = Positive allosteric modulator activity at GPR68 R189M mutant expressed in human HEK293T cells assessed as cAMP production in presence of H+ proton by Split-luciferase based luminescence counter analysis (reference value: 6.71+/-0.03); assay type: cell-based; details: HEK-293T; method in brief: as §1
[16] = Positive allosteric modulator activity at GPR68 E160Q mutant expressed in human HEK293T cells assessed as cAMP production in presence of H+ proton by Split-luciferase based luminescence counter analysis (reference value: 6.83+/-0.09); assay type: cell-based; details: HEK-293T; method in brief: as §1
[17] = target: C-X-C chemokine receptor type 4 (Homo sapiens) (UniProt P61073); test: Agonist activity against CXCR4 receptor (unknown origin) transfected in human HEK293T cells at 10 uM incubated for 15 mins in presence of CXCL12 by luminescence counter analysis; assay type: functional, cell-based
C-X-C chemokine receptor type 4 (Homo sapiens), sequence (P61073 whole entry): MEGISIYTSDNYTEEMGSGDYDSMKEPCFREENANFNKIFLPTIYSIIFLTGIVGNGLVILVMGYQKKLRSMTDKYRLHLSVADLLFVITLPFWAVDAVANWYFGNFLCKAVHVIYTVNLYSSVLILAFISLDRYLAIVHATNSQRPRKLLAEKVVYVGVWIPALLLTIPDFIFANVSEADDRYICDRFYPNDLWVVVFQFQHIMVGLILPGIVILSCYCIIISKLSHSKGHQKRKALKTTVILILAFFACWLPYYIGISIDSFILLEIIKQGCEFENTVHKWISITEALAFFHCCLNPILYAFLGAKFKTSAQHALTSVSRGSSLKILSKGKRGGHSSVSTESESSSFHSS
Method in brief: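 HEK293-T cells transiently transfected with CXCR4 and the GloSensor cAMP reporter, plated in DMEM with 1% dialyzed FBS. Test compound at 10 μM in 20 mM HEPES/HBSS, pH 7.4, 15 min at room temperature. Agonist mode: luciferin (4 mM final) plus 200 nM isoproterenol added, 20 min. Antagonist mode: compound 10 min, then reference agonist at EC80 for 10 min, then luciferin/isoproterenol. Luminescence read. CXCL12 (1 or 3 μM) is the agonist control and AMD3100 (10 μM) the antagonist control. n=2.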

[18] = Positive allosteric modulator activity at GPR68 H269F mutant expressed in human HEK293T cells assessed as cAMP production in presence of H+ proton by Split-luciferase based luminescence counter analysis (reference value: 5.75+/-0.03); assay type: cell-based; details: HEK-293T; method in brief: as §1
[19] = Toxicity in C57BL/6 mouse assessed as cued memory retrieval by Morris water maze test; details: in vivo

For `Nc1nc(NCc2ccccc2)nc(-c2ccccc2CO)n1` [Ogerin], the EC50 [1] was 155 nM, the Activity [2] was “Active” and the EC50 [3] was 151 nM. The EC50 [4] was 87.1 nM, the Emax at 10 µM [5] was 1.36% and the Activity (Mus musculus [6]) was “inactive”. The EC50 [7] was 11.7 nM, the EC50 [8] was 43.7 nM and the Emax at 10 µM [9] was 1.56%. The Activity [10] was “Active”, the EC50 [11] was 145 nM and the Emax [12] was 11.7%. For the same compound, the Activity (Mus musculus [13]) was “inactive”, the Emax [14] was 45.1% and the EC50 [15] was 191 nM. For the same compound, the EC50 [16] was 26.9 nM, the Activity [17] was “inactive” and the EC50 [18] was 398 nM. For the same compound, the Activity [19] was “Non-Toxic”.
